Measured values as given in ChEMBL document CHEMBL1141102, “Structure-activity studies of peptides from the "hot-spot" region of human CD2 protein: development of peptides for immunomodulation” (2005).
Where a SMILES comes first, the peptide text is derived from it. Bridges are numbered along the chain shown (N, C = ends). [ ]: non-standard residue; d: D form. The star is where a group is joined. Pen = CC(C)(S)[C@H](N)C(=O)O; Acm = CC(=O)NC*

Experiments:
[1] = Percent inhibition of CD58 and CD2 interaction in caco-2 and Jurkat cell adhesion assay at 90 uM; assay type: functional; details: Homo sapiens
Summary of the method: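 Confluent Caco-2 monolayers (passages 50–60, human CD58) preincubated with peptide in MEM-α at 37 °C for 30 min. Jurkat cells (CD2), loaded with 2 μM BCECF at 37 °C for 1 h, then added at 1×10^6 cells/well for 45 min at 37 °C. Nonadherent cells washed off with PBS; bound cells lysed in 2% Triton X-100/0.2 N NaOH. Background-corrected fluorescence read; percent inhibition; mean of three experiments.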

[2] = molecular target: T1, Lymphocyte function-associated antigen 3 (Homo sapiens) (UniProt P19256); assay: Percent inhibition of E-rossette formation in sheep red blood cells at 200 uM on incubation with T-cells; range 5-15%; assay type: functional, cell-based; details: Ovis aries
T1 sequence (whole entry): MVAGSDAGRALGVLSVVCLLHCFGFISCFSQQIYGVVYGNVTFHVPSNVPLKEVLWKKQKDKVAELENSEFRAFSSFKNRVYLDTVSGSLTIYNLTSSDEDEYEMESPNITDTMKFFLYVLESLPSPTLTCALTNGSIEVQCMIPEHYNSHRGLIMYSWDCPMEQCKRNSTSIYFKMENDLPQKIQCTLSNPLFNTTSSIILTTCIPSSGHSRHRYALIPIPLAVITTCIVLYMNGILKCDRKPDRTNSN
Summary of the method: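 Sheep RBCs treated with AET at 37 °C for 15 min, used as 0.5% suspension. Peptide serially diluted in PBS, incubated with the SRBCs at 37 °C for 30 min, then Jurkat cells (2×10^6 cells/mL) added for 15 min. Cells pelleted and held at 4 °C for 1 h. Rosettes counted by hemocytometer on at least 200 cells; percent inhibition; mean of three independent experiments.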

Compound	inhibition at 90 µM [1] [%]	inhibition [2] [%]
CC(=O)NCSC[C@H](NC(=O)[C@H](Cc1ccccc1)NC(=O)[C@@H](NC(=O)[C@H](CCC(=O)O)NC(=O)[C@H](CCCCN)NC(=O)[C@H](CCC(=O)O)NC(=O)[C@H](CCCCN)NC(=O)[C@H](CCCN=C(N)N)NC(=O)[C@H](Cc1ccccc1)NC(=O)[C@H](CCC(N)=O)NC(=O)[C@H](C)NC(=O)[C@@H](N)C(C)(C)SCNC(C)=O)[C@@H](C)O)C(=O)O (H-[Pen](Acm)AQFRKEKETFC(Acm)-OH)	25	–
C[C@@H]1NC(=O)[C@@H](N)C(C)(C)SSC[C@@H](C(=O)O)NC(=O)[C@H](Cc2ccccc2)NC(=O)[C@H]([C@@H](C)O)NC(=O)[C@H](CCC(=O)O)NC(=O)[C@H](CCCCN)NC(=O)[C@H](CCC(=O)O)NC(=O)[C@H](CCCCN)NC(=O)[C@H](CCCN=C(N)N)NC(=O)[C@H](Cc2ccccc2)NC(=O)[C@H](CCC(N)=O)NC1=O (H-[Pen]AQFRKEKETFC-OH; disulfide 1-12)	50	–
C[C@@H](O)[C@@H]1NC(=O)[C@@H](CC(=O)O)NC(=O)[C@H](Cc2ccc(O)cc2)NC(=O)[C@@H](CCCCN)NC(=O)CNC(=O)[C@@H](CCCCN)NC1=O	20	–
NCCCC[C@@H]1NC(=O)[C@@H](CCC(=O)O)NC(=O)[C@H](CCCCN)NC(=O)[C@@H](CCCN=C(N)N)NC(=O)[C@H](Cc2ccccc2)NC(=O)[C@@H](CCC(=O)O)NC1=O	25	–
CC[C@H](C)[C@@H]1NC(=O)[C@@H](N)C(C)(C)SSC[C@@H](C(=O)O)NC(=O)[C@H](CC(C)C)NC(=O)[C@H](C(C)C)NC(=O)[C@H](CC(N)=O)NC(=O)[C@H](CCCCN)NC(=O)CNC(=O)[C@H](CCCCN)NC(=O)[C@H]([C@@H](C)O)NC(=O)[C@H](CC(=O)O)NC(=O)[C@H](Cc2ccc(O)cc2)NC1=O	50	–
H-SIYDTKGKNVLE-NH2	25	15
